Values joined by “and” are separate entries in the source; they are usually repeats but may differ in a detail not shown here. Equal values may be shown once. Active and inactive are the calls of the source.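 The calls were made as follows: active = compounds that lower cell viability with a fitted AC50 at most ten times their top valid dose; inconclusive = flat fit showing 30 to 70 percent loss, or poor fit; inactive = the rest.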
Test system: not listed separately
Assay: U2OS reporter cell viability with added iron – iron-supplemented medium, dry powder, cytotoxicity control for HIF pathway activator project, dose response (AID 504331)
Conditions: U2OS HRE-luc cells viability, CellTiter-Glo luminescence; at 38 µM (top of the series)
Method in brief: (§1)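 system = human U2OS osteosarcoma cells with 3xHRE-driven luciferase reporter | quantity = 6,000 cells per well | buffer or medium = phenol red-free DMEM, 10% FBS, 50 µM final ferric nitrate | dosing = 8 concentrations, 3-fold dilution steps | times = cells plated 24 h before dosing, 24 h compound exposure at 37 °C | technique = viability luminescence, CellTiter-Glo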

| SMILES | activity change, negative = cytotoxicity |
| --- | --- |
| CC(C)(C)CCNC(=O)c1cc(-c2ccccc2)on1 | -4% (inactive) |
| Cn1c(NC(=O)c2cc(-c3ccccc3)on2)nc2ccccc21 | 15.8% (inactive) |
| O=C(Nc1cn2ccccc2n1)c1cc(-c2ccccc2)on1 | 15.5% (inactive) |
| C=CCNc1nc(-c2ccccn2)nnc1-c1ccccc1 | 6.06% (inactive) |
| O=C(c1cc(-c2ccccc2)on1)N1CCC(N2CCCC2)CC1 | -1.03% (inactive) |
| c1ccc(-c2nnc(-c3ccccn3)nc2NCCCN2CCOCC2)cc1 | 9.59% (inactive) |
| O=C(NCC1CCCCC1)c1cc(-c2ccccc2)on1 | -8.74% (inactive) |
| O=C(c1cc(-c2ccccc2)on1)N1CCC(CO)CC1 | 7.47% (inactive) |
| O=C(c1cc(-c2ccccc2)on1)N1CCC(N2CCOCC2)CC1 | 5.61% (inactive) |
| CC(C)(C)CCNc1nc(-c2ccccn2)nnc1-c1ccccc1 | -21.1% (inactive) |
| O=C(NCCCCO)c1cc(-c2ccccc2)on1 | 1.09% (inactive) |
| Cc1ccc(NC(=O)c2cc(-c3ccccc3)on2)cn1 | -4.1% (inactive) |
| O=C(NCCN1CCOCC1)c1cc(-c2ccccc2)on1 | 12.9% (inactive) |
| O=C(Nc1ncc(-c2ccccc2)o1)c1cc(-c2ccccc2)on1 | 1.13% (inactive) |
| Cc1cccc(CNc2nc(-c3ccccn3)nnc2-c2ccccc2)c1 | -8.02% (inactive) |
| c1ccc(-c2nnc(-c3ccccn3)nc2NCc2cccnc2)cc1 | 17% (inactive) |
| Cc1cccc(CNC(=O)c2cc(-c3ccccc3)on2)c1 | -4.42% (inactive) |
| O=C(NCCN1CCCCC1)c1cc(-c2ccccc2)on1 | 14% (inactive) |
| c1ccc(-c2nnc(-c3ccccn3)nc2N2CCC(N3CCOCC3)CC2)cc1 | 5.36% (inactive) |
| Oc1ccc(CN2CCC(Cc3ccccc3)CC2)c2cccnc12 | -1.73% (inactive) |
| O=C(Nc1cnc2ccccc2c1)c1cc(-c2ccccc2)on1 | -0.953% (inactive) |
| c1ccc(-c2nnc(Nc3nc(-c4ccccn4)nnc3-c3ccccc3)s2)cc1 | 5.32% (inactive) |
| c1ccc(CNc2nc(-c3ccccn3)nnc2-c2ccccc2)cc1 | 0.83% (inactive) |
| O=C(NC1Cc2ccccc2C1)c1cc(-c2ccccc2)on1 | -12.2% (inactive) |
| c1ccc(-c2cccc(CNc3nc(-c4ccccn4)nnc3-c3ccccc3)c2)cc1 | -2.48% (inactive) |
| O=C(Nc1nc2ccccc2s1)c1cc(-c2ccccc2)on1 | 11.3% (inactive) |
| O=C(NCCCn1ccnc1)c1cc(-c2ccccc2)on1 | -7.58% (inactive) |
| Cc1ccccc1CNC(=O)c1cc(-c2ccccc2)on1 | 4.84% (inactive) |

| SMILES | activity change, negative = cytotoxicity |
| --- | --- |
| CCCCNC(=O)c1cc(-c2ccccc2)on1 | 5.24% (inactive) |
| c1ccc(-c2nnc(-c3ccccn3)nc2NCCc2ccccn2)cc1 | -1.62% (inactive) |
| c1ccc(-c2nnc(-c3ccccn3)nc2NCCN2CCOCC2)cc1 | -5.86% (inactive) |
| O=C(Nc1ccc2ccccc2n1)c1cc(-c2ccccc2)on1 | 13% (inactive) |
| CC(C)(C)OC(=O)N1CCN(Cc2ccc(O)c3ncccc23)CC1 | 8.63% (inactive) |
| CN(C)CCNC(=O)c1cc(-c2ccccc2)on1 | 11% (inactive) |
| OCCCNc1nc(-c2ccccn2)nnc1-c1ccccc1 | 12.8% (inactive) |
| O=C(NCCCN1CCOCC1)c1cc(-c2ccccc2)on1 | 11% (inactive) |
| c1ccc(-c2nnc(-c3ccccn3)nc2NCC2CC2)cc1 | 4.24% (inactive) |
| O=C(NCC1CC1)c1cc(-c2ccccc2)on1 | 20.9% (inactive) |
| CN(C)c1nc(-c2ccccn2)nnc1-c1ccccc1 | 13.9% (inactive) |
| c1ccc(-c2nnc(-c3ccccn3)nc2N2CCC(C3CCCCC3)C2)cc1 (centres undefined) | 0.423% (inactive) |
| O=C(Nc1nc(-c2ccccc2)cs1)c1cc(-c2ccccc2)on1 | 8.59% (inactive) |
| O=C(Nc1ncc2ccccc2n1)c1cc(-c2ccccc2)on1 | -12.2% (inactive) |
| CN1CCN(C(=O)c2cc(-c3ccccc3)on2)CC1 | 2.12% (inactive) |
| O=C(NCc1ccccc1)c1cc(-c2ccccc2)on1 | 6.28% (inactive) |
| Cc1ccccc1CNc1nc(-c2ccccn2)nnc1-c1ccccc1 | -20% (inactive) |
| O=C(c1cc(-c2ccccc2)on1)N1CCc2cccnc21 | -7.82% (inactive) |
| Cc1cccc(NC(=O)c2cc(-c3ccccc3)on2)n1 | -3.67% (inactive) |
| O=C(Nc1nnc(-c2ccccc2)s1)c1cc(-c2ccccc2)on1 | 13.2% (inactive) |
| N#CC1(c2ccccc2)CCN(Cc2ccc(O)c3ncccc23)CC1 | 10.7% (inactive) |
| Cn1c(-c2ccccc2)cnc1NC(=O)c1cc(-c2ccccc2)on1 | -7.51% (inactive) |
| c1ccc(-c2nnc(-c3ccccn3)nc2NCC2CCOCC2)cc1 | 5.99% (inactive) |
| c1ccc(-c2nnc(-c3ccccn3)nc2N2CCN(c3ccncc3)CC2)cc1 | 7.73% (inactive) |
| CN1CCN(c2nc(-c3ccccn3)nnc2-c2ccccc2)CC1 | -22.1% (inactive) |
| O=C(NCCCO)c1cc(-c2ccccc2)on1 | -4.34% (inactive) |
| Cc1ccc(CNC(=O)c2cc(-c3ccccc3)on2)cc1 | -12.1% (inactive) |

Test system: U2OS HRE-luc cells viability, CellTiter-Glo luminescence
Assay: as above
Conditions: not given
Method in brief: as §1

| SMILES | AC50 |
| --- | --- |
| Oc1ccc(CN2CCc3ccccc3C2)c2cccnc12 | 23.3 µM and 24.6 µM |
| Oc1ccc(CNC2CCc3ccccc32)c2cccnc12 (centres undefined) | 35.7 µM |
| C[C@@H](Nc1nc(-c2ccccn2)nnc1-c1ccccc1)C1CCCCC1 | 32 µM |
| O=C(c1cc(-c2ccccc2)on1)N1CCN(c2ccncc2)CC1 | > 38 µM (inactive) |
| OCC1CCN(Cc2ccc(O)c3ncccc23)CC1 | 2.54 µM |
| O=C(NC1CCc2ccccc2C1)c1cc(-c2ccccc2)on1 (centres undefined) | > 38 µM (inactive) |
| Oc1ccc(CN2CCC3CCCCC3C2)c2cccnc12 (centres undefined) | 22.5 µM |
| Cn1c(-c2ccccc2)cnc1Nc1nc(-c2ccccn2)nnc1-c1ccccc1 | > 38 µM (inactive) |
| Oc1ccc(CNC2Cc3ccccc3C2)c2cccnc12 | 22.5 µM |
| c1ccc(-c2nnc(-c3ccccn3)nc2N2CCC(c3ccccc3)C2)cc1 (centres undefined) | 13.6 µM |
| CC1CN(Cc2ccc(O)c3ncccc23)CC(C)O1 (centres undefined) | 15.6 µM |
| c1ccc(-c2csc(Nc3nc(-c4ccccn4)nnc3-c3ccccc3)n2)cc1 | > 38 µM (inactive) |
| c1ccc(-c2nnc(-c3ccccn3)nc2NCc2ccccn2)cc1 | > 38 µM (inactive) |
| COc1ccccc1N1CCN(Cc2ccc(O)c3ncccc23)CC1 | 33.2 µM |

— PubChem BioAssay AID504331 (Broad Institute, 2011)
